The nature of series [1]: Kinetic solubility of the compound in potassium phosphate buffer at pH 6.8 by turbidometric analysis. Conditions: read-out: Kinetic_solubility. Type of series: physicochemical.
The species entered for a further series is Homo sapiens. Put plainly: Selectivity ratio of IC50 for full length C-terminal His6x-tagged recombinant human HDAC8 to IC50 for N-terminal GST-tagged recombinant HDAC6 (unknown origin).
Series [2] concerns the target T1, Protein deacetylase HDAC6 (Homo sapiens) (UniProt Q9UBN7).
T1 sequence (whole entry): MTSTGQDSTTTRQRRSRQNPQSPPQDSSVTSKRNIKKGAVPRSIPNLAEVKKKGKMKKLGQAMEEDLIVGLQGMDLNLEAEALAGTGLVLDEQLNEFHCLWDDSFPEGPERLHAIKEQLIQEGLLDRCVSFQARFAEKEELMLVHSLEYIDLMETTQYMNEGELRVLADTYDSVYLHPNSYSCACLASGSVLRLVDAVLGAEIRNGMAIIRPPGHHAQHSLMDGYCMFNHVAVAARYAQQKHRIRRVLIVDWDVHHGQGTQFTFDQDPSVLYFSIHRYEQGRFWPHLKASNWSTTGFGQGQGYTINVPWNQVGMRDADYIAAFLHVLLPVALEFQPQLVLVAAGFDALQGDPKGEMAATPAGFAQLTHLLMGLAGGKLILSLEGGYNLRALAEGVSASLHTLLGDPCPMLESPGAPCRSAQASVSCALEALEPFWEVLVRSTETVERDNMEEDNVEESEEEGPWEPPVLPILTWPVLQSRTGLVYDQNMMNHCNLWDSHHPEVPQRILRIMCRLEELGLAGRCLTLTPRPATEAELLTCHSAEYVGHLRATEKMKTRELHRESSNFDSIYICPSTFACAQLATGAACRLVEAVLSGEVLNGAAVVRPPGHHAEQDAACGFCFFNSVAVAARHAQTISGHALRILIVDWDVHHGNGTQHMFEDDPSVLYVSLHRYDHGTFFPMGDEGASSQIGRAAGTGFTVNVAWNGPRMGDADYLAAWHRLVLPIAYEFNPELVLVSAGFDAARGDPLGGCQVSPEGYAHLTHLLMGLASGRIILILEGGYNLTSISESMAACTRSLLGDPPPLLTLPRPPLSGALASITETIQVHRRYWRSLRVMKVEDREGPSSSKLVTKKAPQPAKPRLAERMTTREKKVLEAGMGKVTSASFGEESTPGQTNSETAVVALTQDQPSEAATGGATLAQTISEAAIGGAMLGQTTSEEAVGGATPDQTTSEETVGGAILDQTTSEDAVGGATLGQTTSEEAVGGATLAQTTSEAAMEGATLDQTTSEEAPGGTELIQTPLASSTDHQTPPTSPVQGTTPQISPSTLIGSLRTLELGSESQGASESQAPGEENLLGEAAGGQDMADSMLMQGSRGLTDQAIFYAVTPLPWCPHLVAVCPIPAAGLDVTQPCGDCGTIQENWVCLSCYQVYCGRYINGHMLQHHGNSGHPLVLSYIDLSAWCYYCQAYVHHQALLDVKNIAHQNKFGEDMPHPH
Put plainly: Inhibition of HDAC6 in human HeLa cells using acetyl tubulin as substrate assessed as Ac-Lys accumulation in nuclear histones at 20 uM after 24 hrs by immunofluorescence assay relative to control.

Series [3] addresses T2, Protein deacetylase HDAC6 (Homo sapiens, UniProt Q9UBN7).
T2 sequence (Q9UBN7 whole entry): T1 sequence (whole entry)
As to the kind of experiment: Inhibition of N-terminal GST-tagged recombinant HDAC6 (unknown origin) assessed as deacetylation of Ac-Arg-Gly-Lys (Ac) after 1 hr by fluorescence plate reader analysis in presence of trypsin.

For series [4], the target named is T2, Protein deacetylase HDAC6. Put plainly: Inhibition of HDAC6 in human HeLa cells using acetyl tubulin as substrate assessed as Ac-tubulin accumulation in cytosol after 6 hrs by immunofluorescence assay.
Series [5] in a line: Selectivity ratio of IC50 for HDAC1/2 in human HeLa cell nuclear extract to IC50 for N-terminal GST-tagged recombinant HDAC6 (unknown origin). Type of series: cell-based. The method, boiled down:
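HDAC6 leg: 1 nM GST-HDAC6 with 8 μM Ac-Arg-Gly-Lys(Ac)-AMC. Nuclear-extract leg: 30 μg/mL HeLa nuclear extract (mainly HDAC1/2) with 20 μM of the same substrate in 50 mM Tris-Cl, 137 mM NaCl, 2.7 mM KCl, 1 mM MgCl2, pH 8.0.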

Structures are written as SMILES. Values after ≈ are worked out from the molar mass of the structure shown. Where only a bound is given, the exact number is not on record here.

With `O=C(NO)c1ccc2c(c1)CCCN(C(=O)C1CCCCCC1)C2`, in series [1], the solubility kinetic was > 200 µM. Besides, the Ratio IC50 is 40 in the series listed under Homo sapiens and > 200 in series [5]. In addition, the inhibition (usually how much of the control response was suppressed) in series [2] was < 20%. Besides, the IC50 (as a rule, the concentration at which inhibition is half-maximal) in series [3] was determined as 340 nM; in series [4], 2900 nM.

Turning to `O=C(NO)c1ccc2c(c1)CCN(C(=O)C1CCCCC1)C2`, the solubility kinetic in series [1] is > 200 µM. Further, in series [2], the inhibition was < 20%. Also, the figures for the IC50 in series [3] and in series [4] were 50 nM and 540 nM, respectively. Moreover, the Ratio IC50 in series [5] is 730.

Take `O=C(NO)c1ccc2c(c1)CCN(S(=O)(=O)c1ccc(C(F)(F)F)cc1)C2`: the solubility kinetic in series [1] came out at 25 µM (≈ 10 µg/mL). In series [2], the inhibition is < 20%. The IC50 in series [3] is 60 nM; in series [4] it was 1300 nM. Further, the Ratio IC50 in series [5] worked out at 610.

Turning to `Cn1cccc1C(=O)N1CCc2sc(C(=O)NO)cc2C1`, in series [1], the solubility kinetic was > 200 µM. Besides, the inhibition in series [2] was < 20%. Further, the IC50 in series [3] was determined as 24 nM; in series [4] it was 18 nM. Also, the Ratio IC50 in series [5] was 30.

Turning to `Cn1cccc1C(=O)NCc1cnc(C(=O)NO)s1`, the solubility kinetic in series [1] is > 200 µM. The IC50 in series [3] is 12000 nM. The Ratio IC50 in series [5] stood at 8.

In the case of `O=C(NO)c1ccc2c(c1)CCCN(C(=O)c1ccc(-c3ccccc3)cc1)C2`, in series [1], the solubility kinetic was > 200 µM. Moreover, the Ratio IC50 in the series filed under Homo sapiens is 40; in series [5], 60. In addition, the inhibition in series [2] was < 20%. Besides, the IC50 in series [3] turned out to be 120 nM; in series [4], 3090 nM.

For the compound `O=C(NO)c1cc2c(s1)CCN(C(=O)C1CCCCC1)C2`, the solubility kinetic in series [1] is > 200 µM. Further, the Ratio IC50 in the series filed under Homo sapiens is 40; in series [5], 47. In series [2], the inhibition was < 20%. The results for the IC50 in series [3] and in series [4] were 36 nM and 162 nM, respectively.

Turning to `O=C(NO)c1ccc2c(c1)CCN(C(=O)c1ccc(-c3ccccc3)cc1)CC2`, in series [1], the solubility kinetic is > 200 µM. Moreover, the Ratio IC50 is 40 in the series filed under Homo sapiens and 340 in series [5]. Also, the inhibition in series [2] was < 20%. The figures for the IC50 in series [3] and in series [4] were 59 nM and 2600 nM, respectively.

Regarding `CC(C)(C)C(=O)N1CCCc2cc(C(=O)NO)ccc2C1`, the solubility kinetic in series [1] was > 200 µM. Further, the results for the Ratio IC50 (in the series filed under Homo sapiens; in series [5]) were 40 and > 200, respectively. In addition, the inhibition in series [2] is < 20%. Besides, the IC50 in series [3] was 490 nM; in series [4], 3680 nM.

On to `O=C(NO)c1ccc(CNC(=O)C2CCCCC2)cc1`, for which the solubility kinetic in series [1] was > 200 µM. Moreover, the Ratio IC50 in the series listed under Homo sapiens worked out at 40; in series [5], 84. Besides, the IC50 in series [3] came out at 76 nM.

For `CC(C)(C)C(=O)N1CCc2ccc(C(=O)NO)cc2CC1`, in series [1], the solubility kinetic was > 200 µM. The Ratio IC50 in the series filed under Homo sapiens was found to be 40; in series [5], 340. Moreover, the inhibition in series [2] was < 20%. Also, the IC50 turned out to be 120 nM in series [3] and 580 nM in series [4].

With `Cn1cccc1C(=O)N1CCc2ccc(C(=O)NO)cc2CC1`, the solubility kinetic in series [1] was > 200 µM. Besides, the Ratio IC50 in the series listed under Homo sapiens is 40; in series [5], 480. Besides, in series [2], the inhibition is < 20%. In addition, the IC50 was determined as 130 nM in series [3] and 1510 nM in series [4].

Take `O=C(NO)c1ccc2c(c1)CCN(C(=O)C1CCCCCC1)CC2`: the solubility kinetic in series [1] is > 200 µM. The Ratio IC50 in the series listed under Homo sapiens was 40; in series [5], 340. Also, in series [2], the inhibition is < 20%. Besides, the IC50 in series [3] is 120 nM; in series [4], 2000 nM.

With `Cn1cccc1C(=O)N1CCc2cc(C(=O)NO)sc2C1`, the solubility kinetic in series [1] is > 200 µM. In addition, the inhibition in series [2] is < 20%. The IC50 came out at 28 nM in series [3] and 5 nM in series [4]. Further, the Ratio IC50 in series [5] was 14.

Consider `CC(C)(C)C(=O)NCc1ccc(C(=O)NO)cc1`, for which the solubility kinetic in series [1] was > 200 µM. Moreover, the Ratio IC50 in the series listed under Homo sapiens stood at 40; in series [5], 200. Also, the IC50 in series [3] turned out to be 79 nM.

Turning to `O=C(NO)c1ccc2c(c1)CCN(C(=O)C1CCCCCC1)C2`, the solubility kinetic in series [1] was > 200 µM. Further, the inhibition in series [2] was < 20%. In addition, the IC50 in series [3] is 54 nM; in series [4], 340 nM. Further, the Ratio IC50 in series [5] stood at 650.

Turning to `O=C(NO)c1cc2c(s1)CN(C(=O)C1CCCCC1)CC2`, in series [1], the solubility kinetic was > 200 µM. The inhibition in series [2] is < 20%. Further, the figures for the IC50 in series [3] and in series [4] were 20 nM and 50 nM, respectively. Also, the Ratio IC50 in series [5] worked out at 50.

For the compound `Cn1cccc1C(=O)NCc1ccc(C(=O)NO)s1`, in series [1], the solubility kinetic is > 200 µM. In addition, the results for the Ratio IC50 (in the series filed under Homo sapiens; in series [5]) were 40 and 202, respectively. Besides, the IC50 in series [3] was found to be 19 nM.

For the compound `Cn1cccc1C(=O)NCc1ncc(C(=O)NO)s1`, the solubility kinetic in series [1] is > 200 µM. Besides, the Ratio IC50 in the series filed under Homo sapiens was determined as 40; in series [5], 123. The IC50 in series [3] was 52 nM.

On to `CC(C)(C)C(=O)N1CCc2cc(C(=O)NO)sc2C1`, for which the solubility kinetic in series [1] was > 200 µM. In addition, the Ratio IC50 was determined as 40 in the series listed under Homo sapiens and 71 in series [5]. Further, the inhibition in series [2] is < 20%. The IC50 was 35 nM in series [3] and 158 nM in series [4].

Regarding `CC(C)(C)C(=O)N1CCc2sc(C(=O)NO)cc2C1`, the solubility kinetic in series [1] was > 200 µM. Also, the Ratio IC50 in the series listed under Homo sapiens turned out to be 40; in series [5], 64. For the same compound, the inhibition in series [2] is < 20%. The IC50 in series [3] came to 47 nM; in series [4], 177 nM.

(Values after ChEMBL document CHEMBL2429834, “Potent histone deacetylase inhibitors derived from 4-(aminomethyl)-N-hydroxybenzamide with high selectivity for the HDAC6 isoform” (J Med Chem, 2013).)
